Results gathered from unrelated publications.
Target: Mitogen-activated protein kinase kinase kinase 20 (MAP3K20, Homo sapiens, UniProt Q9NYL2)

SMILES | assay | conditions | endpoint | value
Cn1c2c(c3ccc(Cl)c(Cl)c31)C(C#N)C(C)(C)NC2=O (centres unmarked) | thermal stability, DSF | 10 µM | ΔTm | 0.4 °C
COc1ccc2c(O[C@@H]3C[C@H]4C(=O)N[C@]5(C(=O)O)CC5/C=C\CCCCC[C@H](NC(=O)OC5CCCC5)C(=O)N4C3)cc(-c3csc(NC(=O)C(C)C)n3)nc2c1C (some centres unmarked) | cell-free assay, competition with immobilised ligand | 1 µM | remaining binding | 83%
Cn1c2c(c3ccc(Cl)c(Cl)c31)C(C#N)C1(CCNCC1)NC2=O (racemic) | thermal stability, DSF | 10 µM | ΔTm | 0 °C
CN(c1ccnc(CNc2nc(Nc3ccc4c(c3)CC(=O)N4)ncc2C(F)(F)F)n1)S(C)(=O)=O | cell-free assay, competition with immobilised ligand | 1 µM | remaining binding | 100%
COc1cc2ncnc(Nc3ccc(F)c(Cl)c3)c2cc1OCCCN1CCOCC1 | cell-free assay | 0.5 µM | remaining signal | 96.2%
CC(C)(C)c1nc(-c2cccc(NS(=O)(=O)c3c(F)cccc3F)c2F)c(-c2ccnc(N)n2)s1 | enzyme activity, inhibitor, radiometric | 1 µM | remaining activity | 101%
CCCCN(CCCC)C(=O)CN1C[C@H](c2cc(OC)c3c(c2)OCO3)[C@@H](C(=O)O)[C@@H]1CC(C)(C)CCC | cell-free assay, competition with immobilised ligand | 1 µM | remaining binding | 85.2%
O=C(Nc1cnn(-c2csc(C(=O)NC3COC3)c2)c1)Nc1c(F)cccc1Cl | enzyme activity, inhibitor | 5 µM | remaining activity | 90.4%
CN1CC(Oc2cnc(C#N)cc2-c2ccn3nc(NC(=O)C4CC4)cc3c2)C1 | enzyme activity, inhibitor | 1 µM | inhibition | 12%
Cn1c2c(c3ccccc31)C(C#N)C(C)(C)NC2=O (centres unmarked) | thermal stability, DSF | 10 µM | ΔTm | -0.3 °C
Cc1ccc(C(=O)Nc2ccc(CN3CCN(C)CC3)c(C(F)(F)F)c2)cc1C#Cc1cnc2cccnn12 | enzyme activity, inhibitor | 23.5 nM | remaining activity | 2.9%
Cc1ccc(NC(=O)c2ccc(CN3CCN(C)CC3)cc2)cc1Nc1nc(-c2cccnc2)cs1 | cell-free assay | 0.5 µM | remaining signal | 86.8%
CCCOc1ccc([C@H]2[C@H](C(=O)O)[C@@H](c3ccc4c(c3)OCO4)CN2CC(=O)Nc2c(CC)cccc2CC)cc1 | cell-free assay, competition with immobilised ligand | 1 µM | remaining binding | 90%
c1nc2c(Nc3ccc4c(c3)OCCO4)nc(Nc3ccc4c(c3)OCCO4)nc2[nH]1 | enzyme activity, inhibitor | 10 µM | activity vs control | 76%
CC1(C)NC(=O)c2[nH]c3c(Cl)c(Cl)ccc3c2C1C#N (centres unmarked) | thermal stability, DSF | 10 µM | ΔTm | 0.6 °C
Nc1c(C(=O)NCc2ccc(C(=O)NCCCC3CCCCC3)cc2)cnn1-c1ccccc1 | binding, competition with immobilised ligand | 1 µM | remaining binding | 42%
Cn1c2c(c3ccc(Cl)c(Cl)c31)C(C#N)C1(CCOCC1)NC2=O (centres unmarked) | thermal stability, DSF | 10 µM | ΔTm | 0.1 °C
Nc1ncnc2occ(-c3ccc(NC(=O)Nc4cc(C(F)(F)F)ccc4F)cc3)c12 | cell-free assay, inhibitor | 20 µM | remaining signal | 0.15%
CSc1cccnc1N1CCN(Cc2nc3ccccc3[nH]2)CC1 | cell-free assay, competition with immobilised ligand | 1 µM | remaining binding | 100%
CCOc1cc(-c2nncn2C)ccc1Nc1ncc2cc(C)nc(NCC(C)(C)C)c2n1 | cell-free assay, TR-FRET | 1 µM | inhibition | ≤ 15%
O=C(N1CCS(=O)(=O)CC1)N1C[C@H](c2ccc(OC(F)(F)F)cc2)C[C@H](c2nc(C3CC3)no2)C1 | cell-free assay, competition with immobilised ligand | 1 µM | remaining binding | 100%
CCCCNc1ncc2c(-c3ccc(F)cc3)nn(C[C@H]3CC[C@H](N)CC3)c2n1 | target engagement in cells, inhibitor, chemoproteomics | 20 mM | inhibition | 35.9%
O=C1NC(=O)c2cc(Nc3ccc(F)cc3)c(Nc3ccc(F)cc3)cc21 | cell-free assay | 0.5 µM | remaining signal | 94.5%
O=C(NC[C@@H]1[C@H]2CN(C(=O)OCc3cc(C(F)(F)F)cc(C(F)(F)F)c3)C[C@@H]12)c1ccc2[nH]nnc2c1 | cell-free assay, competition with immobilised ligand | 1 µM | remaining binding | 86%
N#CCCc1ccc2c(c1)-c1[nH]c3ccc([N+](=O)[O-])cc3c1CC(=O)N2 | cell-free assay | 0.5 µM | remaining signal | 88.6%
Cn1c2c(Cl)c(Cl)ccc2c2cc(N)[nH]c(=O)c21 | thermal stability, DSF | 10 µM | ΔTm | 0.6 °C
